Sampled rows, rich in hits. Any-hit rate of the full collection: about 1%.
KLK5 inh: human KLK5 protease inhibitors, primary screen, biochemical, 1536-well. hit rate 0.59% among 210,000. recombinant hK5, fluorogenic AMC substrate cleavage. Kallikrein-5 (Homo sapiens), Q9Y337. inhibition, % at 5 µM;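 active = inhibition of 40% or more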;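 also: 0% = enzyme controls without compound and 100% = no-enzyme blanks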
thrombin 1536: human alpha-thrombin inhibitors, primary screen, counter-screen for coagulation protease inhibitor project, biochemical, 1536-well, fluorogenic AMC substrate | Prothrombin (Homo sapiens), P00734 | inhibition, % at 5 µM | Boc-VPR-AMC fluorogenic substrate cleavage | hit rate 0.26% among 220,000;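 active = inhibition at or above 40%; inactive = inhibition below 40%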;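 also: 0% = enzyme with no compound and 100% = wells without enzyme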
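Material: human alpha-thrombin protein; Also added: Boc-VPR-AMC substrate, 15 µM final; Timing: enzyme reaction carried out at room temperature; Signal: fluorescence, ex 355 nm, em 460 nm; Measure: % inhibition of thrombin; Controls: enzyme without compound as high, wells lacking enzyme as low.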
FXIa inh 1536: human FXIa protease inhibitors, primary screen, biochemical, 1536-well. Coagulation factor XI (Homo sapiens), P03951. purified FXIa, Boc-Glu-Ala-Arg-AMC fluorogenic substrate. inhibition, % at 5 µM. hit rate 0.14% among 220,000;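 active = inhibition of at least 40%; inactive = inhibition below 40%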;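 also: fluorescence of freed AMC excited at 355 nm; 0% = enzyme without compound and 100% = no enzyme blank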
Target sequence (P03951 19-387 limits assumed): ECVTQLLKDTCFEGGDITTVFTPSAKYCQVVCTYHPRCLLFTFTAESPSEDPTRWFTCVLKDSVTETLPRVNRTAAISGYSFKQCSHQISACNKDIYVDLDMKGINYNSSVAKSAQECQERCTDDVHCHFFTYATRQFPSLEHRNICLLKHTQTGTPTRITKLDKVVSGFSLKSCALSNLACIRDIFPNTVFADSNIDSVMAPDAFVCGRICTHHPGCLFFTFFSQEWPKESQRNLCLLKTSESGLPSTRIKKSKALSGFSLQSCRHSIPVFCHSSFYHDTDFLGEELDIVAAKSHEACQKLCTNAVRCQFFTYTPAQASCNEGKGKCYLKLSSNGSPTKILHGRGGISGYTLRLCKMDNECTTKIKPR
Target sequence (P03951 388-625 limits assumed): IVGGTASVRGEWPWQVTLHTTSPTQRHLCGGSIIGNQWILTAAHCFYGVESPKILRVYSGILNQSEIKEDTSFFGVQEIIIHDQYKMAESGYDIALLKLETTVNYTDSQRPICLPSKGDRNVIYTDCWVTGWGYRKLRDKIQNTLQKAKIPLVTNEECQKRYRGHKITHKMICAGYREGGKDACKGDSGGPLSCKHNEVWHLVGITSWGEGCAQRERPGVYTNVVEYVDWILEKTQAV
FXIIa inh: human FXIIa protease inhibitors, primary screen, biochemical, 1536-well | Coagulation factor XII (Homo sapiens), P00748 | purified FXIIa, Boc-QGR-AMC fluorogenic substrate, 2 h | inhibition, % at 5 µM | hit rate 0.3% among 220,000; in the data active = inhibition above about 40%;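 also: 0% = enzyme with no compound and 100% = blank without enzyme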
Numbers without * were called inactive.

`CCOC(=O)c1sc(NS(=O)(=O)c2cc(C)ccc2C)nc1C` gave KLK5 inh 40*, thrombin 1536 30, FXIa inh 1536 14 and FXIIa inh 22.
Screening CC(=O)n1nc(-c2ccc(C)cc2)nc1NCc1ccco1 returned KLK5 inh 6, thrombin 1536 69*, FXIa inh 1536 -1 and FXIIa inh 10.
`CCn1c(NCc2ccc3c(c2)OCO3)nc2ccccc21` gave KLK5 inh 53*, thrombin 1536 21, FXIa inh 1536 3 and FXIIa inh 11.
For O=C(Nc1nnc(SCC(=O)N2CCOCC2)s1)c1ccccc1 the results were KLK5 inh -15, thrombin 1536 -6, FXIa inh 1536 4 and FXIIa inh 2.
For Cc1ccc(C(=O)NNC(=S)NC(=O)COc2ccccc2)cc1 the results were KLK5 inh -164, thrombin 1536 11, FXIa inh 1536 41* and FXIIa inh 25.
`C/C(=N\NC(=O)CSCc1ccccc1Cl)c1cc(O)ccc1O` gave KLK5 inh -1, thrombin 1536 -7, FXIa inh 1536 -5 and FXIIa inh 4.
`Cc1nnc(SCC(=O)Nc2nc(-c3ccc(F)cc3)cs2)[nH]c1=O` gave KLK5 inh 2, FXIa inh 1536 6 and FXIIa inh 11.
Screening COC(=O)CC1C(=O)NCCN1C(=O)Nc1cccc(Cl)c1 (stereo not given) returned KLK5 inh 5, thrombin 1536 -1, FXIa inh 1536 2 and FXIIa inh 9.
For CCn1c(C)nc2cc(C(=O)N/N=C/c3cccc(O)c3O)ccc21 the results were KLK5 inh -2, thrombin 1536 2, FXIa inh 1536 5 and FXIIa inh 13.
`CCCOc1ccc(N2CC(C(=O)Nc3ncccc3C)CC2=O)cc1` (stereo not given) gave KLK5 inh 6, thrombin 1536 8, FXIa inh 1536 20 and FXIIa inh 14.
`Cc1ccccc1NC(=O)Cn1c(O)c(N=NC(=O)c2ccccc2O)c2ccccc21` gave KLK5 inh 66*, thrombin 1536 24, FXIa inh 1536 20 and FXIIa inh 11.
For CCC(=O)N1CCc2cc(S(=O)(=O)CCC(=O)Nc3ccc(CC)cc3)ccc21 the results were KLK5 inh -28, thrombin 1536 -4, FXIa inh 1536 -12 and FXIIa inh 6.
For CCOC(=O)c1c(NC(=O)CSc2ncnc3ccccc23)sc(C(C)=O)c1C the results were KLK5 inh -17, thrombin 1536 -8, FXIa inh 1536 6 and FXIIa inh 7.
Screening c1ccc(CSc2ccc(-c3ccccn3)nn2)nc1 returned KLK5 inh -3, thrombin 1536 -7, FXIa inh 1536 -1 and FXIIa inh 11.
O=C(Nc1ccc(N2C(=O)CCC2=O)cc1Cl)c1cccs1 was read as KLK5 inh 3, thrombin 1536 -2, FXIa inh 1536 -1 and FXIIa inh 8.
Screening COc1ccc(/C=C2\CCCC3C2=NN(C(=O)COC(=O)CNC(=O)c2ccccc2)C3c2ccc(OC)cc2)cc1 (stereo not given) returned KLK5 inh 47*, thrombin 1536 13, FXIa inh 1536 2 and FXIIa inh 16.
`CCOC(=O)c1c(NC(=O)COc2ncnc3ccccc23)sc(C)c1CC` gave KLK5 inh 69*, thrombin 1536 34, FXIa inh 1536 3 and FXIIa inh 24.
COc1ccc(N(C(=O)c2ccco2)S(=O)(=O)c2cc(Cl)c(Cl)cc2Cl)cc1 was read as KLK5 inh -9, thrombin 1536 -3, FXIa inh 1536 0 and FXIIa inh 10.
For O=C(NC12CC3CC(CC(C3)C1)C2)OCCNC1CCCCC1 the results were KLK5 inh -10, thrombin 1536 -5, FXIa inh 1536 -9 and FXIIa inh -4.
`C/C(N)=C(/C#N)C(=O)CSc1nc2cc(Cl)ccc2s1` gave KLK5 inh -23, thrombin 1536 41*, FXIa inh 1536 -12 and FXIIa inh 3.
Screening O=S1(=O)C[C@H]2NC(=S)N(c3ccccc3)[C@H]2C1 returned KLK5 inh -3, thrombin 1536 4, FXIa inh 1536 7 and FXIIa inh 10.
COc1cccc(CN(C)C(=O)CCc2nnc(-c3ccsc3)o2)c1 was read as KLK5 inh 3, thrombin 1536 94*, FXIa inh 1536 0 and FXIIa inh 9.
Screening Cc1ccc(S(=O)(=O)CCN2C=CC(C(F)(F)F)=NCC2)cc1 returned KLK5 inh 34, thrombin 1536 4, FXIa inh 1536 21 and FXIIa inh 41*.
For Cc1ccc(C(=O)OC2OC(=O)C(Cl)=C2N2CCOCC2)cc1 (stereo not given) the results were KLK5 inh -14, thrombin 1536 1, FXIa inh 1536 -4 and FXIIa inh 1.
`COc1ccc(C(=O)Nc2ccc(N3CCN(c4ccc(OC)cc4)CC3)c(C#N)c2)cc1` gave KLK5 inh 27, thrombin 1536 15, FXIa inh 1536 47* and FXIIa inh 3.
For CC1=C(C(=O)N2CCCCC2)C(c2cccs2)C2=C(CCCC2=O)N1 (stereo not given) the results were KLK5 inh 138*, thrombin 1536 2, FXIa inh 1536 -4 and FXIIa inh -6.
Screening O=C(NCCc1cccc(Cl)c1)c1cc([N+](=O)[O-])ccc1Cl returned KLK5 inh -23, thrombin 1536 -5, FXIa inh 1536 1 and FXIIa inh 9.
For N#Cc1nc(COc2ccc(Br)cc2)oc1NCCN1CCOCC1 the results were KLK5 inh 45*, thrombin 1536 6, FXIa inh 1536 13 and FXIIa inh -7.
Screening CCc1nc2oc3cc(OC)ccc3c(=O)c2c(=O)n1Cc1ccccc1 returned KLK5 inh 48*, thrombin 1536 25, FXIa inh 1536 7 and FXIIa inh 27.
Screening Cc1c(C)[n+](=O)c(-c2cccs2)c(C)n1[O-] returned KLK5 inh -12, thrombin 1536 -1, FXIa inh 1536 -7 and FXIIa inh -7.
O=C(NCc1ccco1)C1CC(c2ccccc2C(F)(F)F)=NO1 (stereo not given) was read as KLK5 inh 19, thrombin 1536 21, FXIa inh 1536 72* and FXIIa inh 21.
Screening O=S(=O)([N-]c1nc2ccccc2nc1-n1cc[n+](Cc2ccccc2)c1)c1ccc(Cl)cc1 returned KLK5 inh 28, thrombin 1536 16, FXIa inh 1536 60* and FXIIa inh 58*.
O=C(O)c1cc([N+](=O)[O-])ccc1NCc1ccccc1Cl was read as thrombin 1536 41*, FXIa inh 1536 17 and FXIIa inh 20.
For Nc1nnc(-c2cccc([N+](=O)[O-])c2)o1 the results were KLK5 inh 51*, thrombin 1536 -9, FXIa inh 1536 -18 and FXIIa inh 2.
